Measurements as given in ChEMBL document CHEMBL1122744, “2-Chloroethyl (methylsulfonyl)methanesulfonate and related (methylsulfonyl)methanesulfonates. Antineoplastic activity in vivo” (J Med Chem, 1984).

Columns and labels:
Mus musculus [1] = experiment: Mortality by day 5 expressed as number of mice died to the total treated at dose 33 mg/kg in exp6; 0/6; format: ADME, organism-based; parameters: dose 33 mg/kg; conditions: in vivo
Mus musculus [2] = experiment: Median survival time of the treated control groups, in which there are no 30-day survivors at dose 22 mg/kg in exp3; format: functional
Mus musculus [3] = experiment: Change in weight by day 5, obtained by subtracting treated groups of animals minus control groups of animals at dose 50 mg/kg in exp8; format: functional
Outline: (§1)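 Mice were inoculated ip with 10^6 P388 leukemia cells on day 0 and weighed 19–22 g that day. Compound was given ip once daily on days 1–5, within about 5 min of preparing the solution or suspension, to groups of six (occasionally five). Thirty inoculated untreated mice served as controls. The value is the average weight change of treated mice minus that of controls on day 5.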

Mus musculus [4] = experiment: Mortality by day 5 expressed as number of mice died to the total treated at dose 22 mg/kg in exp3; 0/5; format: ADME, organism-based; parameters: dose 22 mg/kg; conditions: in vivo
[5] = Ratio of median survival times for non-survivors at dose 15 mg/kg in exp3; format: functional
Outline: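 Mice were inoculated ip with 10^6 P388 leukemia cells on day 0. Groups of six (occasionally five) were dosed ip qd on days 1–5 with fresh suspensions; 30 mice served as untreated controls. Deaths were recorded daily up to day 60. T/C% compares the median survival of treated non-survivors (<60 days) with the control median. Medians used grouped data when there were no 30-day survivors, otherwise ungrouped data. t = toxic.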

[6] = Ratio of median survival times for non-survivors at dose 50 mg/kg in exp8; format: functional
Mus musculus [7] = experiment: Mortality by day 5 expressed as number of mice died to the total treated at dose 100 mg/kg in exp1; 1/6; format: ADME, organism-based; parameters: dose 100 mg/kg; conditions: in vivo
Mus musculus [8] = experiment: Change in weight by day 5, obtained by subtracting treated groups of animals minus control groups of animals at dose 22 mg/kg in exp5; format: functional; outline: as §1
[9] = Ratio of number of 30-day survivors to the total treated mice at dose 50 mg/kg in exp8; 4/6; format: functional
Mus musculus [10] = experiment: Mortality by day 5 expressed as number of mice died to the total treated at dose 15 mg/kg in exp3; 0/5; format: ADME, organism-based; parameters: dose 15 mg/kg; conditions: in vivo
Mus musculus [11] = experiment: Change in weight by day 5, obtained by subtracting treated groups of animals minus control groups of animals at dose 50 mg/kg in exp4.; format: functional; outline: as §1
Mus musculus [12] = experiment: Mortality by day 5 expressed as number of mice died to the total treated at dose 50 mg/kg in exp2; 0/5; format: ADME, organism-based; parameters: dose 50 mg/kg; conditions: in vivo
[13] = Ratio of number of 60-day survivors to the total treated mice at dose 33 mg/kg in exp4; 0/6; format: functional
Mus musculus [14] = experiment: Median survival time of the treated control groups, in which there are no 30-day survivors at dose 33 mg/kg in exp2; format: functional
[15] = Ratio of number of 30-day survivors to the total treated mice at dose 50 mg/kg in exp6; 3/6; format: functional
Mus musculus [16] = experiment: Mortality by day 5 expressed as number of mice died to the total treated at dose 22 mg/kg in exp6; 0/6; format: ADME, organism-based; parameters: dose 22 mg/kg; conditions: in vivo
[17] = Ratio of number of 30-day survivors to the total treated mice at dose 50 mg/kg in exp4; 6/6; format: functional
Mus musculus [18] = experiment: Median survival time of the treated control groups, in which there are no 30-day survivors at dose 33 mg/kg in exp5; format: functional
[19] = Ratio of median survival times for non-survivors at dose 33 mg/kg in exp2; format: functional
Mus musculus [20] = experiment: Change in weight by day 5, obtained by subtracting treated groups of animals minus control groups of animals at dose 15 mg/kg in exp3.; format: functional; outline: as §1
Mus musculus [21] = experiment: Change in weight by day 5, obtained by subtracting treated groups of animals minus control groups of animals at dose 50 mg/kg in exp7; format: functional; outline: as §1
Mus musculus [22] = experiment: Mortality by day 5 expressed as number of mice died to the total treated at dose 200 mg/kg in exp1; 5/6; format: ADME, organism-based; parameters: dose 200 mg/kg; conditions: in vivo
[23] = Ratio of median survival times for non-survivors at dose 50 mg/kg in exp6; format: functional
Mus musculus [24] = experiment: Median survival time of the treated control groups, in which there are no 30-day survivors at dose 22 mg/kg in exp7; format: functional
[25] = Ratio of median survival times for non-survivors at dose 33 mg/kg in exp3; format: functional
Mus musculus [26] = experiment: Median survival time of the untreated control groups, in which there are no 30-day survivors at dose 50 mg/kg in exp8; format: functional
Mus musculus [27] = experiment: Median survival time of the untreated control groups, in which there are no 30-day survivors at dose 150 mg/kg in exp2; format: functional
Mus musculus [28] = experiment: Median survival time of the untreated control groups, in which there are no 30-day survivors at dose 75 mg/kg in exp2; format: functional
Mus musculus [29] = experiment: Change in weight by day 5, obtained by subtracting treated groups of animals minus control groups of animals at dose 200 mg/kg in exp1.; format: functional; outline: as §1
Mus musculus [30] = experiment: Mortality by day 5 expressed as number of mice died to the total treated at dose 50 mg/kg in exp7; 0/6; format: ADME, organism-based; parameters: dose 50 mg/kg; conditions: in vivo
Mus musculus [31] = experiment: Change in weight by day 5, obtained by subtracting treated groups of animals minus control groups of animals at dose 100 mg/kg in exp1; format: functional; outline: as §1
Mus musculus [32] = experiment: Mortality by day 5 expressed as number of mice died to the total treated at dose 100 mg/kg in exp8*-Mortality was 3/6 by day 6; 2/6; format: ADME, organism-based; parameters: dose 100 mg/kg; conditions: in vivo
Mus musculus [33] = experiment: Median survival time of the untreated control groups, in which there are no 30-day survivors at dose 33 mg/kg in exp3; format: functional
Mus musculus [34] = experiment: Mortality by day 5 expressed as number of mice died to the total treated at dose 100 mg/kg in exp2; 1/5; format: ADME, organism-based; parameters: dose 100 mg/kg; conditions: in vivo
Mus musculus [35] = experiment: Change in weight by day 5, obtained by subtracting treated groups of animals minus control groups of animals at dose 33 mg/kg in exp4.; format: functional; outline: as §1
Mus musculus [36] = experiment: Change in weight by day 5, obtained by subtracting treated groups of animals minus control groups of animals at dose 50 mg/kg in exp5; format: functional; outline: as §1
[37] = Ratio of number of 60-day survivors to the total treated mice at dose 50 mg/kg in exp5; 1/6; format: functional
Mus musculus [38] = experiment: Median survival time of the untreated control groups, in which there are no 30-day survivors at dose 50 mg/kg in exp7; format: functional
Mus musculus [39] = experiment: Median survival time of the treated control groups, in which there are no 30-day survivors at dose 100 mg/kg in exp2; format: functional
Mus musculus [40] = experiment: Median survival time of the treated control groups, in which there are no 30-day survivors at dose 50 mg/kg in exp6; format: functional
[41] = Ratio of median survival times for non-survivors at dose 22 mg/kg in exp7; format: functional
[42] = Ratio of median survival times for non-survivors at dose 50 mg/kg in exp5; format: functional

Structure (SMILES): CS(=O)(=O)CS(=O)(=O)OCCCl
- Mortality (Mus musculus [1]): 0
- Median survival time (Mus musculus [2]): 18.5
- Change in weight (Mus musculus [3]): -1.6
- Mortality (Mus musculus [4]): 0
- Ratio [5]: 144
- Ratio [6]: 273
- Mortality (Mus musculus [7]): 1
- Change in weight (Mus musculus [8]): -1.3
- Ratio [9]: 4
- Mortality (Mus musculus [10]): 0
- Change in weight (Mus musculus [11]): -3
- Mortality (Mus musculus [12]): 0
- Ratio [13]: 0
- Median survival time (Mus musculus [14]): 23.5
- Ratio [15]: 3
- Mortality (Mus musculus [16]): 0
- Ratio [17]: 6
- Median survival time (Mus musculus [18]): 25.7
- Ratio [19]: 209
- Change in weight (Mus musculus [20]): -0.9
- Change in weight (Mus musculus [21]): -3
- Mortality (Mus musculus [22]): 5
- Ratio [23]: 335
- Median survival time (Mus musculus [24]): 18
- Ratio [25]: 198
- Median survival time (Mus musculus [26]): 11
- Median survival time (Mus musculus [27]): 11.2
- Median survival time (Mus musculus [28]): 11.2
- T-C (Mus musculus [29]): -5 g
- Mortality (Mus musculus [30]): 0
- T-C (Mus musculus [31]): -4 g
- Mortality (Mus musculus [32]): 2
- Median survival time (Mus musculus [33]): 11.1
- Mortality (Mus musculus [34]): 1
- Change in weight (Mus musculus [35]): -2.6
- Change in weight (Mus musculus [36]): -2.2
- Ratio [37]: 1
- Median survival time (Mus musculus [38]): 13
- Median survival time (Mus musculus [39]): 22.5
- Median survival time (Mus musculus [40]): 43.5
- Ratio [41]: 168
- Ratio [42]: 225
